Source: ChEMBL document CHEMBL1938272 (Bioorg Med Chem, 2012)

How the values were obtained:
[1] = target: NAD(P)H dehydrogenase [quinone] 1 (Mus musculus) (UniProt Q64669); test: Induction of QR1-mediated cytoprotective activity in mouse Hepa-1c1c7 cells at 50 uM assessed as cell survival; type: cell-based
[2] = target: NAD(P)H dehydrogenase [quinone] 1 (Mus musculus) (UniProt Q64669); test: Induction of QR1-mediated cytoprotective activity in mouse TAOc1 mutant Hepa cells at 50 uM assessed as cell survival; type: cell-based
[3] = test system: Radical scavenging activity; test: Antioxidant activity assessed as DPPH free radical scavenging activity at 400 uM after 30 mins by spectrophotometry; type: functional
RAW264.7 [4] = test: Antiinflammatory activity in mouse RAW264.7 cells assessed as inhibition of LPS-induced NO production at 40 uM preincubated for 30 mins before LPS challenge by Griess method
[5] = Inhibition of TNFalpha-activated NF-kappaB expressed in HEK293 cells by luciferase reporter gene assay; type: cell-based
HEK293 = test: Inhibition of TNFalpha-activated NF-kappaB expressed in HEK293 cells at 50 uM by luciferase reporter gene assay; type: cell-based
Aromatase [6] = target: T1, Aromatase (Homo sapiens, UniProt P11511); details: 2 h, read-out: Imax
T1 sequence (P11511 whole entry): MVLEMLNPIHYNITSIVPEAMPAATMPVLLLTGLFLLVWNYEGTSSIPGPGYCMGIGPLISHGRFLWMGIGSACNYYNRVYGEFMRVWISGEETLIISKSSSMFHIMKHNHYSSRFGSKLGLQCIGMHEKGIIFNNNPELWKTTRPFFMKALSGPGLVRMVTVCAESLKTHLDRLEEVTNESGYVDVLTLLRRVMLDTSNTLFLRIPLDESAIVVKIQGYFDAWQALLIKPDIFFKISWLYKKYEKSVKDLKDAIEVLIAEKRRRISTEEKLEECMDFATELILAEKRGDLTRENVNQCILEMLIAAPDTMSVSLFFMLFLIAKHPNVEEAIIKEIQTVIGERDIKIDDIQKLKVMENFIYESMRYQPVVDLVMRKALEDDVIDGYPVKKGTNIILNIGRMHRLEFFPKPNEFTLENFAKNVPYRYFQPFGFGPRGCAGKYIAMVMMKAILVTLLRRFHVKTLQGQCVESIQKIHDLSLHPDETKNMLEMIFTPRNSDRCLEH

MCF7 = test: Antiproliferative activity against human MCF7 cells after 72 hrs by SRB assay; type: functional, cell-based; details: MCF7, 72 h
Outline: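 MCF-7 breast cancer cells exposed to serially diluted compounds (DMSO) for 72 h at 37 °C in CO2 incubator; fixed with 10% trichloroacetic acid, stained with 0.4% SRB, OD read at 515 nm. Zero-day control of 1 × 10^4 cells per well processed after 30 min. Survival = (OD test − OD zero-day)/(OD control − OD zero-day) × 100; IC50 from survival.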

[7] = target: NAD(P)H dehydrogenase [quinone] 1 (Mus musculus) (UniProt Q64669); test: Induction of QR1-mediated cytoprotective activity in mouse BPrc1 cells at 50 uM assessed as cell survival; type: cell-based
[8] = target: NAD(P)H dehydrogenase [quinone] 1 (Mus musculus) (UniProt Q64669); test: Induction of QR1 activity in mouse Hepa-1c1c7 cells using MTT as substrate by spectrophotometry; type: cell-based
Outline: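 Mouse hepatoma Hepa 1c1c7 cells were incubated with compound, then permeabilised with digitonin. QR1 activity was read as MTT reduction to formazan at 595 nm, with crystal violet total protein run in parallel. Induction ratio is activity versus control; CD is the concentration doubling activity, derived only when the ratio is above 2.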

Aromatase [9] = target: T1, Aromatase
RAW264.7 [10] = test: Antiinflammatory activity in mouse RAW264.7 cells assessed as inhibition of LPS-induced NO production preincubated for 30 mins before LPS challenge measured after 24 hrs by Griess method; type: functional, cell-based
[11] = target: NAD(P)H dehydrogenase [quinone] 1 (Mus musculus) (UniProt Q64669); test: Induction of QR1 activity in mouse TAOc1 mutant Hepa cells using MTT as substrate by spectrophotometry; type: cell-based
[12] = target: NAD(P)H dehydrogenase [quinone] 1 (Mus musculus) (UniProt Q64669); test: Induction of QR1 activity in mouse BPrc1 cells using MTT as substrate by spectrophotometry; type: cell-based
Aromatase [13] = target: T1, Aromatase; test: Ratio of trans-resveratrol IC50 to compound IC50 for human aromatase

Chain of NAD(P)H dehydrogenase [quinone] 1 (Mus musculus) (Q64669 whole entry): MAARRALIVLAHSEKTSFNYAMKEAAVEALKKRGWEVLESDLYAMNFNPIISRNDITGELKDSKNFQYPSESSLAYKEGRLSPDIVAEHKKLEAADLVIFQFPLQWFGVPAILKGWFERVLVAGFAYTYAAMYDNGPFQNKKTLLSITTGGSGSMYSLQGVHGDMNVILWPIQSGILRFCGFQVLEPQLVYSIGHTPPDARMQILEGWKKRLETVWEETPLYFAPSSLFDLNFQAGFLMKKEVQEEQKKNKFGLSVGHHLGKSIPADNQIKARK

SMILES | Survival [1] | Survival [2] | inhibition [3] | inhibition at 40 µM (RAW264.7 [4]) | IC50 [5] | inhibition (HEK293) | inhibition at 50 µM (Aromatase [6]) | IC50 (MCF7) | Survival [7] | CD [8] | IC50 (Aromatase [9]) | IC50 (RAW264.7 [10]) | CD [11] | CD [12] | Ratio IC50 (Aromatase [13])
COc1cccc(-c2nsc(-c3cccc(OC)c3)n2)c1 | 63.7% | 76.3% | -2.1% | 17.6% | 0.4 µM | 93.9% | 26.6% | 24.2 µM | 97.1% | 4.03 µM | > 50 µM | – | – | – | –
Oc1ccc(-c2nsc(-c3ccc(O)cc3)n2)cc1 | 36.5% | – | 3.4% | 93.7% | 19.3 µM | – | 50.4% | 4.7 µM | – | – | > 50 µM | 13.5 µM | – | – | –
Oc1cccc(-c2nsc(-c3cccc(O)c3)n2)c1 | 4% | 63.7% | – | 47.4% | 38.1 µM | – | 24.4% | – | 94.3% | – | > 50 µM | – | – | – | –
Nc1ccc(-c2nsc(-c3ccc(N)cc3)n2)cc1 | 66.1% | – | – | – | 7.6 µM | – | 70.4% | 30.8 µM | – | – | 26.5 µM | 23.3 µM | – | – | –
Brc1cccc(-c2nsc(-c3cccc(Br)c3)n2)c1 | 79.3% | 77.7% | 1% | 22.8% | – | 0% | 48.4% | 31 µM | 92.3% | 0.059 µM | > 50 µM | – | 2.5 µM | 6.5 µM | –
Cc1cccc(-c2nsc(-c3cccc(C)c3)n2)c1 | 33.7% | 94.9% | 1.9% | 0.9% | 0.8 µM | – | 32.9% | 22.1 µM | 100% | 4 µM | > 50 µM | – | – | – | –
c1cncc(-c2nsc(-c3cccnc3)n2)c1 | 73.5% | 71.6% | – | 1.3% | – | 30.9% | 97.2% | – | 87.8% | 53.1 µM | 0.2 µM | – | – | – | 125
Ic1ccccc1-c1nsc(-c2ccccc2I)n1 | 48.8% | 69.8% | 3.4% | 30% | – | – | 39.4% | – | 95.1% | – | > 50 µM | 30 µM | 6.3 µM | 8.1 µM | –
c1ccc(-c2nsc(-c3ccccc3)n2)cc1 | 50.3% | 85.9% | – | 55.7% | 47.4 µM | – | 60.2% | 24.4 µM | 77.8% | – | > 50 µM | – | 18.6 µM | 49.7 µM | –
c1cc(-c2nsc(-c3ccncc3)n2)ccn1 | 86.6% | – | -35.6% | 0.9% | – | 7.2% | 98% | – | – | – | 0.8 µM | – | – | – | 30
Cc1ccc(Cl)cc1-c1nsc(-c2cc(Cl)ccc2C)n1 | 37.9% | 80.2% | 1.3% | 25.9% | – | 29.7% | 22% | 29 µM | 91.5% | 0.47 µM | > 50 µM | – | 2 µM | 4.4 µM | –
